# Assay results published in article PMC7993281 (Clinical and Translational Science, 2020).
# Key:
# [1] = test system: glucosylceramide (GlcCer) plasma concentration; experiment: MAD study pharmacodynamics: plasma GlcCer; format: in vivo, human
# In short: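 Healthy men and women (1:1), 8 active and 2 placebo per cohort. Oral 30, 100, 300 or 1,000 mg b.i.d. for 7 days. Morning dose after a 10-hour fast, evening dose 2 hours after dinner. Plasma sampled on Days 1, 2, 4 and 7 and at 24, 48 and 72 h after the last dose. Validated LC-MS/MS. Percent change from Day 1 predose.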
# Single-ascending dose = format: in vivo, human; conditions: for Tmax / half-life / CL renal: human, oral; for Tmax / half-life: plasma
# In short: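 Healthy men, single oral 10–2,000 mg after a 10-hour fast. The 300 mg cohort was repeated 30 min after a high-fat, high-calorie breakfast following at least 7 days washout. Plasma sampled up to 48 h; 300 mg urine collected at 0–12, 12–24 and 24–48 h. Validated LC-MS/MS with noncompartmental analysis. Fed/fasted GMR with 90% CI; Tmax compared by nonparametric median difference.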
# [2] = Cardiodynamic and exposure-response analysis of QT interval; format: in vivo, human
# [3] = MAD study tolerability/safety; format: in vivo, human
# In short: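 Healthy men and women aged 18–55 years, BMI 18–30 kg/m2, 8 active and 2 placebo per cohort. Oral 30–1,000 mg b.i.d. for 7 days with staggered dosing. Subjects were confined until 72 h after the last dose, with follow-up at 29–34 days. AEs, vital signs, ECG, physical examination and clinical laboratory tests were recorded and summarised descriptively.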
# [4] = cited from earlier work
# [5] = test system: organic cation transporter 2; conditions: in vitro; ref Idorsia Pharmaceuticals Ltd, unpublished data; cited from earlier work
# [6] = SAD study tolerability/safety; format: in vivo, human
# In short: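 Healthy men aged 18–55 years, single oral doses of 10–2,000 mg, 6 active and 2 placebo per cohort, staggered dosing. Fasted dosing, plus a fed period in the 300 mg cohort after at least 7 days washout. Subjects were confined until 48 h post-dose, with follow-up at 29–34 days. AEs, vital signs, ECG, examination and laboratory tests were summarised descriptively.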
# [7] = MAD 300 mg b.i.d. for 7 days (n = 8)
compound,measurement,setting,value
"CCCCCN1C[C@H](O)[C@@H](O)[C@H](O)[C@@H]1CO [sinbaglustat, (2S,3R,4R,5S)‐2‐(hydroxymethyl)‐1‐pentylpiperidine‐3,4,5‐triol]",GlcCer during the treatment period,[1]; 30 mg b.i.d.,remained at baseline
same,GlcCer increase from baseline concentration,"[1]; 30 mg b.i.d., 72 hours after the last dose",32%
same,GlcCer percentage change from baseline,"[1]; 100 mg b.i.d., 48 hours after the last dose",–7%
same,GlcCer percentage change from baseline,"[1]; 300 mg b.i.d., 72 hours after the last dose",–1%
same,GlcCer percentage change from baseline,"[1]; 1,000 mg b.i.d., 72 hours after the last dose",–19%
same,reduction in GlcCer,"[1]; highest tested dose (1,000 mg b.i.d.), repeated treatment",72%
same,fraction of dose excreted unchanged in urine,Single-ascending dose; 300 mg single dose,About half
same,"median difference in Tmax, fed vs fasted","Single-ascending dose; 300 mg single dose, high‐fat, high‐calorie meal, 90% CI 0.50–1.70",1 h
same,Tmax,"Single-ascending dose; 100 mg, single dose 100 mg, fasted, median (range)",1.4 h
same,Tmax,"Single-ascending dose; 300 mg, single dose 300 mg fasted, median (range)",0.9 h
same,Tmax,"Single-ascending dose; 300 mg, single dose 300 mg fed, median (range)",2.25 h
same,half-life,Single-ascending dose; 1000 mg,11.6 h
same,Tmax,"Single-ascending dose; 1000 mg, single dose 1,000 mg, fasted, median (range)",1.5 h
same,Tmax,"Single-ascending dose; 2000 mg, single dose 2,000 mg, fasted, median (range)",2 h
same,CL renal,"Single-ascending dose; urine and plasma, 300 mg",225 mL/min
same,CL renal,"Single-ascending dose; male, plasma and urine, 300 mg",225 mL/min
same,half-life,Single-ascending dose; male,~12 h
same,Tmax,"Single-ascending dose; male, across single doses 10 to 2,000 mg",0.9 to 2 h
same,duration of distribution phase,Single-ascending dose; single dose,~ 24 hours
same,"UPE, percentage of dose excreted unchanged in urine","Single-ascending dose; single dose 300 mg fasted, geometric mean (95% CI)","48.74 (43.53, 54.59) %"
same,"effect on QTcF, HR, PR, and QRS intervals",[2]; change‐from‐baseline and placebo‐adjusted change‐from‐baseline,no clinically relevant effect
same,slope of concentration–ΔΔQTcF relationship,"[2]; linear mixed‐effects model, 90% CI −0.00008 to 0.00056, statistically nonsignificant",0.0002 ms per ng/mL
same,treatment effect‐specific intercept,"[2]; linear mixed‐effects model, nonstatistically significant",-2.7 ms
same,Dizziness (subjects),[3]; MAD 30 mg b.i.d. (n = 8),4
same,Headache (subjects),[3]; MAD 30 mg b.i.d. (n = 8),2
same,Muscle twitching (subjects),[3]; MAD 30 mg b.i.d. (n = 8),1
same,Pain in extremity (subjects),[3]; MAD 30 mg b.i.d. (n = 8),1
same,Viral upper respiratory tract (subjects),[3]; MAD 30 mg b.i.d. (n = 8),1
same,Total number of AEs,[3]; MAD 30 mg b.i.d. for 7 days (n = 8),13
same,Dizziness (subjects),[3]; MAD 100 mg b.i.d. (n = 8),2
same,Fatigue (subjects),[3]; MAD 100 mg b.i.d. (n = 8),1
same,Total number of AEs,[3]; MAD 100 mg b.i.d. for 7 days (n = 8),8
same,Dizziness (subjects),[3]; MAD 300 mg b.i.d. (n = 8),1
same,Headache (subjects),[3]; MAD 300 mg b.i.d. (n = 8),2
same,Nausea (subjects),[3]; MAD 300 mg b.i.d. (n = 8),1
same,Rash (subjects),[3]; MAD 300 mg b.i.d. (n = 8),1
same,Number of subjects with at least 1 AE,[3]; [7],4
same,Total number of AEs,[3]; [7],8
same,Constipation (subjects),"[3]; MAD 1,000 mg b.i.d. (n = 8)",1
same,Decreased appetite (subjects),"[3]; MAD 1,000 mg b.i.d. (n = 8)",3
same,Diarrhea (subjects),"[3]; MAD 1,000 mg b.i.d. (n = 8)",2
same,Dizziness (subjects),"[3]; MAD 1,000 mg b.i.d. (n = 8)",3
same,Fatigue (subjects),"[3]; MAD 1,000 mg b.i.d. (n = 8)",2
same,Headache (subjects),"[3]; MAD 1,000 mg b.i.d. (n = 8)",4
same,Muscle twitching (subjects),"[3]; MAD 1,000 mg b.i.d. (n = 8)",1
same,Nausea (subjects),"[3]; MAD 1,000 mg b.i.d. (n = 8)",3
same,Palpitations (subjects),"[3]; MAD 1,000 mg b.i.d. (n = 8)",1
same,Vomiting (subjects),"[3]; MAD 1,000 mg b.i.d. (n = 8)",2
same,female subjects reporting headache (of 4),"[3]; MAD 1,000 mg b.i.d., female subjects",4
same,subjects reporting AEs (of 32 treated),"[3]; MAD, all doses",19
same,subjects reporting dizziness (of 32),"[3]; MAD, all doses",10
same,subjects reporting headache (of 32),"[3]; MAD, all doses",8
same,subjects reporting AEs,"[3]; MAD, all doses, 32 subjects",59%
same,total AEs reported,"[3]; MAD, all doses, 32 subjects",66
same,blood‐brain barrier crossing,[4],crosses the blood‐brain barrier
same,organic cation transporter 2 interaction,[5],a substrate and an inhibitor
same,"AEs in the 30, 300, and 2,000 mg cohort",[6]; SAD,No AE was reported
same,Dizziness (subjects),[6]; SAD 10 mg (n = 6),1
same,Number of subjects with at least 1 AE,[6]; SAD 10 mg (n = 6),1
